# Screening data: PubChem BioAssay, The Scripps Research Institute Molecular Screening Center
# Rows were chosen to be rich in hits. Some 3.3% of all compounds tested hit in one or more screens of this group.
# SIAE inh: inhibitors of human sialic acid acetylesterase SIAE. Q9HAT2. SIAE FP-Rh probe binding, fluorescence polarization. inhibition, % at 9.66 µM. hit rate 0.69% among 370,000;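 active means inhibition above a cutoff: mean of compounds within the control limits plus 3 SD of those, cut at about 17% in these data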;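 further: 0% = plate median of compound wells and 100% = probe without SIAE protein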
# MBD2 DNA inh: MBD2-methylated oligo binding inhibition. Q9UBB5. TR-FRET, MBD2 binding to methylated oligonucleotide. inhibition, % at 4.4 µM. hit rate 0.31% among 370,000; in the data active means inhibition above about 13%
# UHRF1 MBD2 ctr: human UHRF1 methylated DNA binding inhibitors; Q96T88; hit rate 0.75% among 370,000; AID 687016; UHRF1 binding to methylated oligo, TR-FRET; inhibition, % at 4.4 µM; in the data active means inhibition above about 21%;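 further: UHRF1 SRA domain binding a hemimethylated CpG hairpin DNA probe; 0% = median of test compound wells and 100% = reference inhibitor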
# LEDGF integ inh: blocks HIV-1 LEDGF/p75-dependent DNA integration; TR-FRET IN-LEDGF/p75 DNA integration, Eu/Cy5; hit rate 0.64% among 370,000; AID 743269; inhibition, % at 3.7 µM;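 active means inhibition above the screen-wide mean plus 3 SD, cut at about 13% in these data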;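 further: signal is the Cy5 over europium emission ratio at 671 and 618 nm; 0% = plate median of compound wells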
# TDP2 inh: TDP2 (human) inhibition, absorbance primary screen; O95551; recombinant TDP2, T5PNP hydrolysis, p-nitrophenol absorbance 415 nm; inhibition, % at 12.8 µM; hit rate 0.34% among 370,000; AID 720702;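 active means inhibition above the mean of all tested compounds plus 3 SD, set per campaign, cut at about 25% in these data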;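 further: 0% = DMSO with enzyme and 100% = buffer with substrate but no TDP2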
# Target sequence (O95551 whole entry, looked up): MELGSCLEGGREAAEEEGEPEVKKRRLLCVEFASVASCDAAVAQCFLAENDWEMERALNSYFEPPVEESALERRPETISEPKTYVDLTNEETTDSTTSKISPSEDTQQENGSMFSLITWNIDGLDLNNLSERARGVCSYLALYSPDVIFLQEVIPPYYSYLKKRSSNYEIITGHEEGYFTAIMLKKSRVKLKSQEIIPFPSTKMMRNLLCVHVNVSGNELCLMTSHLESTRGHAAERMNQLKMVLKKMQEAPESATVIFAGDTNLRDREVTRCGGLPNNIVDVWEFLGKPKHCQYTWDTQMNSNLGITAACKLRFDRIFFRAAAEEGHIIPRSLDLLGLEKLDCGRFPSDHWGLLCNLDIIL
#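 System – recombinant human TDP2 · Quantity – TDP2 enzyme at 120 nM final · Doses – single concentration, 12.8 µM nominal, with 1% DMSO · Incubation – 2 h at 37 °C · Measured by – epi absorbance of p-nitrophenol freed from T5PNP by hydrolysis · Read-out – % inhibition relative to enzyme-containing and enzyme-free wells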
# PRMT1 FP inh: PRMT1 (human) inhibition, primary screen. inhibition, % at 2.79 µM. hit rate 1.3% among 370,000. AID 652257. recombinant PRMT1, activity-based probe fluorescence polarization;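 active means inhibition above about 21% made by adding two undisclosed values, limit read from the data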
# SIAE inh conf: human SIAE inhibition, confirmation; shares compounds with SIAE inh; SIAE FP-Rh activity-based probe, fluorescence polarization; inhibition, % at 9.66 µM; hit rate 13% among 2,300; AID 1117263;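 active means mean inhibition of the replicates above the hit cutoff set in the primary screen, cut at about 17% in these data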;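 further: 0% = SIAE with DMSO and probe and 100% = probe without SIAE; inhibitors lower polarization as more probe stays unbound to SIAE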
# Starred values were filed as active, the others as inactive; / = no result given.
SMILES,SIAE inh,MBD2 DNA inh,UHRF1 MBD2 ctr,LEDGF integ inh,TDP2 inh,PRMT1 FP inh,SIAE inh conf
Cc1ccc(NC(=O)CSc2nnc(Cn3cnc4ccccc43)o2)c(C)c1,-2,0,1,1,-6,0,/
CC(=O)NNC(=O)CCn1c2c(c3ccccc31)CCCC2,20*,-6,-2,-1,6,-4,-5
CCOc1ccc(S(=O)(=O)n2cnc(C)c2)cc1,17*,-2,0,3,15,-6,5
COc1cc(CNc2ncnc3c2[nH]c2ccc(C)cc23)cc(OC)c1,37*,-1,4,3,-13,-1,13
COc1ccc(-c2nc3ccccc3c(=O)n2Cc2ccccc2)cc1COc1ccc(NC(C)=O)cc1,1,8,12,0,0,4,/
COc1ccc(-n2c(SCC(=O)NCC3CCCO3)nnc2-c2ccncc2)cc1 (stereo not drawn),-1,-3,0,1,0,-2,/
O=C(N/N=C/c1cn(Cc2cccc(F)c2)c2ccccc12)c1cc(O)cc(O)c1,37*,27*,66*,39*,7,11,1
Cc1ccc(S(=O)(=O)Nc2nc(C)c(NC(=O)Nc3ccc(Cl)cc3Cl)s2)cc1,35*,3,0,0,7,1,29*
O=C(Cc1c[nH]c2ccccc12)Nc1ccc(Nc2cccnc2)c(-c2ccc(F)c(F)c2)c1,28*,1,-8,0,-10,-2,10
Cc1nc2ccc(S(=O)(=O)NCC(=O)N(C)Cc3ccc(F)cc3)cc2s1,-2,1,3,-2,2,4,/
CC(Sc1nc(N2CCCCC2)c2c(c1C#N)CCCC2)C(=O)O (stereo not drawn),22*,0,-1,3,-5,3,-1
Oc1ccc(NC(=S)N=Nc2c(O)[nH]c3ccccc23)cc1,19*,-2,-5,-1,-5,-3,-6
COc1ccc(C(=O)CSc2nnc(-c3ccc(C(C)(C)C)cc3)n2C)cc1,2,3,-1,1,1,-1,/
Oc1nc(Nc2cccc(Cl)c2)sc1/C=C1\C=Nc2ccccc21,26*,3,3,1,-4,1,-19
CC(C)OC(=O)CSc1nnc(-c2ccncc2)n1N,-2,3,1,-4,-6,2,/
O=C(Cc1c[nH]c2ccccc12)Nc1ccc(Nc2cccnc2)c(-c2ccc(-c3ccccc3)cc2F)c1,22*,-4,1,-1,-10,9,-2
CCOC(=O)C1CC(=O)c2ccccc2C1c1ccccc1 (stereo not drawn),3,3,-1,0,-6,-1,/
CCOC(=O)c1c(OCC)[nH]c2c1cc(O)c1ccccc12,28*,-6,-2,1,13,13,16
CCCCCC[C@@H](CCCc1ccccc1OC)CN(CCCC)S(C)(=O)=O,2,-3,2,2,-6,4,/
O=C(Cn1cc(COc2cc(F)cc(F)c2)nn1)c1ccc(O)cc1,-4,-3,8,2,-8,-4,/
COc1cccc(C=NN2CCCCCC2)c1OC,21*,1,-3,-5,1,0,2
CCC1OC23CCCCC2C(C#N)(C(=N)O3)C1(C#N)C#N (stereo not drawn),17,-2,-3,1,10,14,/
COc1cc(/C=C/C(=O)c2ccccc2)cc(OC)c1OC,-3,-6,1,1,-10,-2,/
O=C(COC(=O)Cc1cccs1)Nc1ccc(OC(F)(F)F)cc1,133*,3,-1,1,2,78*,-3
CCOc1ccc(/C=N/Nc2cc(N3CCOCC3)nc(C)n2)c(O)c1,31*,3,2,-2,5,2,26*
CC(NCc1ccco1)C(=O)N1CCCC1 (stereo not drawn),4,5,2,-2,-5,4,/
